Data on 20 sequences can be found in the EternaBench riboswitch data.

Broadly, the apparent Kd is a dissociation constant that holds for the conditions of the assay.

The data set has as its system MS2 coat protein. Kind of data set: apparent Kd, MS2 coat protein; higher = weaker binding; RNA-MaP array; FMN 200 µM where present. In short, it runs like this: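 Designs on Illumina sequencing-chip clusters, transcribed by stalled E. coli RNA polymerase, were exposed to SNAP-549-labelled MS2 coat protein in doubling steps from 0.7 or 1.5 nM up to 3 µM, without and then with constant ligand. The buffer held 100 mM Tris-HCl pH 7.5, 80 mM KCl, 4 mM MgCl2, BSA, DTT, yeast tRNA and Tween-20. Apparent Kd values are medians of filtered per-cluster binding-curve fits to green signal normalised to red-channel RNA signal and control-cluster median Fmax.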

The mark [1] stands for this setting: designed as: ON switch for flavin mononucleotide, no ligand.
The mark [2] stands for this setting: ligand present: flavin mononucleotide, designed as: ON switch for flavin mononucleotide.
Where [3] appears, read: designed as: OFF switch for flavin mononucleotide, no ligand.
Setting [4] is: ligand present: flavin mononucleotide, designed as: OFF switch for flavin mononucleotide.

Regarding “CGGCGCUGUUGAGAGGAUAUGCGGUGAUGGACAUGAGGAUCACCCAUGUUAGCGAUAGCAUUACGGUAGAAGGCUCUACAGCUGC”, the “apparent Kd” value under setting [1] stood at 17.9 nM and the “apparent Kd” value under setting [2] is 14.1 nM.
“UCGCUUGAAGGAUAUACGAUUCGUUGUGUUCGUGUCACCUGACAUGAGGAUCACCCAUGUAGAAGGUCACGCAG”: the “apparent Kd” value was found to be 18.6 nM under setting [3] and 24.6 nM under setting [4].
“AAAAUGUGAGGAUAUCAGGUGUGCUAGAGAACUGGUACAUCUGAGAAGGCACAUGAGGAUCACCCAUGUUCUUC”: the “apparent Kd” value under setting [3] was 34.6 nM and the “apparent Kd” value under setting [4] turned out to be 156 nM.
In the same order, the values of “GCGUGGUUCUAGAAGGUGCUAGCGAUAAGCUAGCAAGGAUAUAGACAUGAGGAUCACCCAUGUCUUUGUGAAAUCGACACACGC” are 5.58 nM and 6.39 nM.
In the case of “ACACGACAUGAGGAUCACCCAUGUGAGGAUAUCGAACUCAACUAAGCACAAAGUAACCCGAGAAGGCACACAAU”, the “apparent Kd” value reads like this: under setting [3], 25.1 nM; under setting [4], 24.1 nM.
Taken in the same sequence, the figures for “UUGUGGGAGCAGGAUAUCUUAUUUUUUUUUUGUGGAGAAGGGCUGACAUGAGGAUCACCCAUGUGGUCCUAGAU” were 28.2 nM and 27.9 nM.
On to “CGUGAACAUGAGGAUCACCCAUGUGAAAAACAUAGAGGAUAUGUCACGUGAGUGUAAAAGACAGAAGGCUAUCGUG”, for which the “apparent Kd” value under setting [1] stood at 85.4 nM and the “apparent Kd” value under setting [2] came out at 43 nM.
In the same order, the values of “GAGUGGAAGGCCGCUACAUGAGGAUCACCCAUGUGCUAAGCACAGGAUAUCGCGCUAGCCCGGCGCGAGAAGGGUGACGGCCUU” are 577 nM and 276 nM.
For the sequence “UACUUGUUAGGAUAUCUUACAUUUGCAUCAUAGCAACCAUUGGAGAAGGGACAUGAGGAUCACCCAUGUUUGGU”, the “apparent Kd” value is, setting by setting: under setting [3], 42.3 nM; under setting [4], 43.8 nM.
For “CCCGUGUGUUAAGGAUAUGGCAGGCGCGUUGAACCAGAAGGUAGCACAUGAGGAUCACCCAUGUGAAUGCUCACGACUCGAGCA”, the “apparent Kd” value runs as follows: under setting [3], 40.1 nM; under setting [4], 23.6 nM.
“AGUACCAUGUAGAAGGGAUAUCUCAAAGAGAUAUCAGGAUAUACAUGAGGAUCACCCAUGUAAAUGUACUCCAGGAAACUGGAA”: the “apparent Kd” value reads like this: under setting [3], 19.8 nM; under setting [4], 55.3 nM.
In the same order, the values of “CCCAUGUGUGUGAGGAUAUGGUCAGUCAUACUCGGCCAGAAGGCACAUGAGGAUCACCCAUGUGGCCUCUCAUC” are 17 nM and 17.8 nM.
Take “GGAGCUCAGAUUAACAUGAGGAUCACCCAUGUCUUUUGACAUGAGGAUAUGGAUCCUAAUUGGAUCCAGAAGGCAUGGAGCUCC”: the “apparent Kd” value is, setting by setting: under setting [1], 1590 nM; under setting [2], 126 nM.
For the sequence “AUUAUAUAGGAAGGAUAUAGAAUAUUAUUUUAACAUGAGGAUCACCCAUGUAACCUUAUGUGUAGCUAGAAGGUCCAUUUAUUA”, the “apparent Kd” value is 97.5 nM under setting [3] and 153 nM under setting [4].
Taken in the same sequence, the figures for “GAGGAACAUGAGGAUCACCCAUGUGAGGAUAUGCAUAGUGAGGUAGUAGACGUUGAAUGCAGAAGGUACACUGA” were 47.6 nM and 34.3 nM.
Take “UUAUUAUAUGUAGGAUAUGCAUAUUAUUAUUAUGCAGAAGGACAUGAGGAUCACCCAUGUAUAUUAUUGUUAUAUAUUAUAUAU”: the “apparent Kd” value reads like this: under setting [3], 24.8 nM; under setting [4], 39.3 nM.
As for “AAUAACAGAGGAUAUACUAUUUUAUGUGUUUAUUGUUUUGAACAUGAGGAUCACCCAUGUAGAAGGCUGAUUGA”, the “apparent Kd” value is, setting by setting: under setting [3], 47.8 nM; under setting [4], 56.3 nM.
“GCAAUGUGAUAAGGAUAUCCAAUGGCAUCCCUAGGAGAAGGUAUCACAUGAGGAUCACCCAUGUGAAGGACGGGUUAUCGCAAA”: under setting [4], the “apparent Kd” value worked out at 211 nM.
“GGCUAGUCAGGAUAUACGAACAUGUCAAAAGACGUGAAGGGACAUGAGGAUCACCCAUGUAGAAGGGACUAGCG”: the “apparent Kd” value reads like this: under setting [3], 29.4 nM; under setting [4], 141 nM.
For the sequence “ACAUUUUAUGCAGGAUAUUGACAUAUAUUUAAACAAGAAGGGCAUUACAUGAGGAUCACCCAUGUUAUAUUGGUAUAUAAGUUC”, the “apparent Kd” value was found to be 17.4 nM under setting [3] and 14.8 nM under setting [4].
